According to ChEMBL document CHEMBL1123739, “Relationships between DNA-binding kinetics and biological activity for the 9-aminoacridine-4-carboxamide class of antitumor agents” (J Med Chem, 1987):
Several values for one entry are separate records, joined by “and”; a condition that tells them apart may be missing. Equal entries are not always repeated. Activity calls are given as the source filed them. The calls are words filed in the database; no cut-off is given here.

How the values were obtained:
Nucleic Acid = experiment: Difference between log K of (AT) and log K of (GC) DNA binding; assay type: nucleic-acid assay
Calf thymus DNA [1] = experiment: Logarithm of association constant for binding to DNA by ethidium displacement; assay type: nucleic-acid assay; conditions: Bos taurus
Calf thymus DNA [2] = experiment: DNA dissociation constant was determined from calf thymus; assay type: functional; conditions: Bos taurus
In short: (§1)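 Stopped-flow SDS-sequestration assay. Sonicated calf thymus DNA (400 µM base pairs) and 20 µM drug in 0.1 SHE buffer (2 mM HEPES, 10 µM EDTA, 99.4 mM NaCl, pH 7.0) were mixed 1:1 with 20 mM SDS at 20 °C. Absorbance decay was deconvoluted into exponential time constants by curve stripping. At least six runs were averaged; ratios were taken between time constants.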

Calf thymus DNA [3] = experiment: Ratio T3/T2 of DNA dissociation constant from calf thymus; assay type: functional; conditions: Bos taurus; in short: as §1
Calf thymus DNA [4] = experiment: Ratio T2/T1 of DNA dissociation constant from calf thymus; assay type: functional; conditions: Bos taurus; in short: as §1
Calf thymus DNA [5] = experiment: DNA dissociation constant from calf thymus; assay type: functional; conditions: Bos taurus; in short: as §1
P388 [6] = experiment: Percentage increase in life span treated animals over those of controls injected with P388 leukemia cells; NA means no activity (ILS <20%) at all dose levels; assay type: functional; conditions: Mus musculus
L1210 = experiment: Evaluated for concentration which when added to cultures of L1210 leukemia cells for a period of 70 hr reduces cell numbers of 50% of control cultures; assay type: functional, cell-based; conditions: Mus musculus, L1210, 70 h
P388 [7] = experiment: Compound administered intraperitoneally was evaluated for optimal dose (OD) given per day after inoculation of 10e 6 P388 leukemia cells for highest nontoxic dose; assay type: functional, Mus musculus
Calf thymus DNA [8] = experiment: Ratio T4/T3 of DNA dissociation constant from calf thymus; assay type: functional; conditions: Bos taurus; in short: as §1
P388 [9] = experiment: Percentage increase in life span treated animals over those of controls injected with P388 leukemia cells;NA means no activity (ILS<20%) at all dose levels; assay type: functional; conditions: Mus musculus
P388 [10] = experiment: Percentage increase in life span treated animals over those of controls injected with P388 leukemia cells; assay type: functional, Mus musculus
Calf thymus DNA [11] = experiment: Ratio of DNA dissociation constant from calf thymus; assay type: functional; conditions: Bos taurus; in short: as §1
Calf thymus DNA [12] = experiment: Ratio T3/T2 of DNA dissociation constant of poly(dG-dC) from calf thymus; assay type: functional; conditions: Bos taurus
Calf thymus DNA [13] = experiment: Ratio T2/T1 of DNA dissociation constant of poly(dG-dC) from calf thymus; assay type: functional; conditions: Bos taurus
Calf thymus DNA [14] = experiment: Dissociation constant of poly(dG-dC)DNA in calf thymus; assay type: functional; conditions: Bos taurus
Calf thymus DNA [15] = experiment: Dissociation constant of poly(dG-dC)DNA binding in calf thymus; assay type: functional; conditions: Bos taurus
P388 [16] = experiment: Percentage increase in life span treated animals over those of controls injected with P388 leukemia cells; NA means no activity (ILS<20%) at all dose levels; assay type: functional; conditions: Mus musculus
[17] = system: L1210 (mouse leukemia cells); experiment: Ability to inhibit growth of mouse leukemia L1210 cells
P388 [18] = experiment: Percentage increase in life span treated animals over those of controls injected with P388 leukemia cells; Na means no activity (ILS<20%) at all dose levels; assay type: functional; conditions: Mus musculus

| SMILES | Log K delta (Nucleic Acid) | Log K (Calf thymus DNA [1]) | Time constant T2 (Calf thymus DNA [2]) | Ratio (Calf thymus DNA [3]) | Ratio (Calf thymus DNA [4]) | Time constant T1 (Calf thymus DNA [5]) | Time constant T3 (Calf thymus DNA [5]) | OD (P388 [7]) | Ratio (Calf thymus DNA [8]) | Time constant T4 (Calf thymus DNA [5]) | ILS (P388 [10]) | other results |
| --- | --- | --- | --- | --- | --- | --- | --- | --- | --- | --- | --- | --- |
| COc1ccc2c(N)c3ccccc3nc2c1C(=O)NCCN(C)C | -0.09 | 7.21 and 7.12 | 20 ms | 4.4 | 2.9 | 7 ms | 87 ms |  |  |  |  | ILS (P388 [6]): inactive |
| CN(C)CCCCCCNC(=O)c1cccc2c(N)c3ccccc3nc12 | -0.01 | 7.41 and 7.4 | 19 ms | 4.2 | 4.8 | 4 ms | 80 ms |  |  |  |  |  |
| CN(C)CCN(C)C(=O)c1cccc2c(N)c3ccccc3nc12 | 0 | 6.37 | 11 ms |  | 5.5 | 2 ms |  | 30 mg/kg |  |  |  | IC50 (L1210): 5300 nM; ILS (P388 [6]): inactive |
| Nc1c2ccccc2nc2c(C(=O)NCCN3CCOCC3)cccc12 | 0.29 | 7.29 and 7.58 | 40 ms | 3.3 | 10 | 4 ms | 135 ms | 30 mg/kg | 4.4 | 590 ms |  | ILS (P388 [9]): inactive |
| Nc1c2ccccc2nc2ccccc12 [AMINACRINE] | 0.07 | 6.08 and 6.11 | 15 ms |  | 6.3 | 2.5 ms |  | 20 mg/kg |  |  |  | IC50 (L1210): 2600 nM |
| COc1ccc2c(N)c3cccc(C(=O)NCCN(C)C)c3nc2c1 | 0.38 | 7.33 and 7.71 | 83 ms | 3.3 | 3.2 | 26 ms | 271 ms |  | 3.7 | 1000 ms |  | ILS (P388 [6]): inactive |
| Nc1c2ccccc2nc2c(C(=O)NCCNCCO)cccc12 | 0.39 | 7.34 and 7.73 | 17 ms |  |  | 5 ms | 49 ms | 20 mg/kg |  | 214 ms | 73 | Ratio (Calf thymus DNA [11]): 3.4 and 2.9 and 4.4 |
| COc1ccc(C(=O)NCCN(C)C)c2nc3ccccc3c(N)c12 | 0.21 | 7.31 and 7.52 | 102 ms | 3.5 | 4.6 | 22 ms | 355 ms |  | 6.4 | 2270 ms | 27 | IC50 (L1210): 0.6 nM |
| CN(C)CCCCNC(=O)c1cccc2c(N)c3ccccc3nc12 | -0.06 | 7.49 and 7.43 | 16 ms | 3.3 | 4 | 4 ms | 52 ms |  |  |  |  | IC50 (L1210): 430 nM; Ratio (Calf thymus DNA [12]): 3.3; Ratio (Calf thymus DNA [13]): 6.5; Time constant T2 (Calf thymus DNA [14]): 26 ms; Time constant T3 (Calf thymus DNA [14]): 86 ms; Time constant T1 (Calf thymus DNA [15]): 4 ms |
| CN(C)CCNC(=O)c1cccc2c(N)c3ccccc3nc12 |  |  |  |  |  |  |  |  |  |  | 98 |  |
| CN(C)CCNC(=O)c1ccc2c(N)c3ccccc3nc2c1 | 0.48 | 7.18 and 7.66 | 27 ms | 3.6 | 4.5 | 6 ms | 98 ms | 250 mg/kg |  |  |  | ILS (P388 [16]): inactive |
| CN(C)CCNC(=O)c1ccc2nc3ccccc3c(N)c2c1 | 0.47 | 7.08 and 7.55 | 27 ms | 3.37 | 2.7 | 10 ms | 90 ms | 12.5 mg/kg |  |  |  | ILS (P388 [16]): inactive |
| COc1cc(C(=O)NCCN(C)C)c2nc3ccccc3c(N)c2c1 | 0.76 |  | 79 ms | 3.9 | 4 | 20 ms | 311 ms |  | 6.6 | 2050 ms | 72 |  |
| CCN(CC)CCNC(=O)c1cccc2c(N)c3ccccc3nc12 | 0.33 | 7.26 and 7.59 | 13 ms | 3.9 | 4.3 | 3 ms | 51 ms | 5.9 mg/kg | 5.5 | 280 ms | 70 |  |
| COc1ccc2nc3c(C(=O)NCCN(C)C)cccc3c(N)c2c1 | 0.02 | 7.64 and 7.66 | 25 ms | 2.6 | 2.8 | 9 ms | 64 ms |  | 5.2 | 330 ms |  | ILS (P388 [6]): inactive |
| COc1cccc2c(N)c3cccc(C(=O)NCCN(C)C)c3nc12 | 0.21 | 7.62 and 7.83 | 69 ms | 4.3 | 4.1 | 17 ms | 299 ms |  | 3.6 | 1080 ms | 81 |  |
| CN(C)CCCNC(=O)c1cccc2c(N)c3ccccc3nc12 | 0.09 | 7.51 and 7.6 | 15 ms | 2.9 | 3.8 | 4 ms | 44 ms | 50 mg/kg |  |  |  | ILS (P388 [16]): inactive |
| CN(C)CCCCCNC(=O)c1cccc2c(N)c3ccccc3nc12 | 0 | 7.45 | 16 ms | 3.6 | 4 | 4 ms | 58 ms |  |  |  |  |  |
| COc1cccc2nc3c(C(=O)NCCN(C)C)cccc3c(N)c12 | -0.18 | 7.68 and 7.55 | 30 ms | 5.6 | 5 | 6 ms | 168 ms |  |  |  |  | ILS (P388 [6]): inactive |
| CN(C)CCNS(=O)(=O)c1cccc2c(N)c3ccccc3nc12 |  |  | 21 ms |  | 4.2 | 5 ms |  | 65 mg/kg |  |  |  | IC50 [17]: 13000 nM; ILS (P388 [18]): inactive |
